RGS4 inh – human RGS4 inhibition; B-score at 10 µM; P49798; HEK293 M3R/RGS4 inducible, Fluo-4 calcium flux; active compounds read high; triggered by carbachol at its EC20; 0.45% of 310,000 active;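 active = B-score, a plate-corrected calcium signal, over three deviations above library mean, with baseline fluorescence within five deviations of library mean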;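 also: RGS4 expression induced by doxycycline in cells with stable M3 receptor; B-score is computed from the integrated fluorescence ratio over baseline after carbachol; higher B-score means a larger calcium signal and so more RGS4 inhibition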
Target sequence (P49798 whole entry, looked up): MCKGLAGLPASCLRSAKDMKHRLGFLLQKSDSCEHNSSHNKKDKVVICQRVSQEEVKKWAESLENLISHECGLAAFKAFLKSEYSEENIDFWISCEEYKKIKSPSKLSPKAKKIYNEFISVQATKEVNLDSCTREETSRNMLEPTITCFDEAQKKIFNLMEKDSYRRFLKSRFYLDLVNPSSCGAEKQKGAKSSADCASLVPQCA
MrgX1 antag – antagonists of human MrgX1 receptor | B-score at 10 µM | AID 588676 | 1.3% of 310,000 active | MRGX1-HEK293 calcium flux, Fluo-4, BAM8-22 antagonism; active compounds read low | Q96LB2;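 active = calcium-response B-score plate-corrected more than 3 library SD below zero, starting fluorescence within 5 deviations, no agonist response on first addition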;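 also: peak minus trough fluorescence over baseline after final BAM8-22 challenge near maximal dose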
RGS4 pot – RGS4 potentiation or activation | B-score at 10 µM | 0.92% of 310,000 active | HEK293 M3R/inducible RGS4, carbachol calcium flux Fluo4; active compounds read low;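 active = B-score of the integrated calcium signal more than 4 SD below the library mean, with starting fluorescence not abnormally high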;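 also: negative B-score means reduced calcium response which marks RGS4 activation or potentiation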
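Assay system: Inducible-RGS4 HEK293 cells carrying M3 receptor | Schedule: Compound preincubation 20 min at room temperature before agonist | Signal: Kinetic calcium fluorescence imaging with Fluo4-AM dye, 2 µM | Read-out basis: B score from integrated fluorescence ratio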
MrgX1 agonist – agonists of human MrgX1 receptor; Q96LB2; MrgX1-HEK293 cells, Fluo-4 calcium fluorescence, agonist mode; active compounds read high; B-score at 10 µM; 0.44% of 310,000 active; AID 588627;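 active = calcium response B-score plate-corrected fluorescence ratio at least 3 library SD, with starting fluorescence B-score inside 5 SD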
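System – MrgX1-expressing HEK293 cells · Incubation – cells plated overnight, dye loaded 0.5 h 37 °C, 0.5 h room temperature · Technique – kinetic Fluo-4 NW fluorescence of intracellular calcium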
MrgX1 allo act – human MrgX1 positive allosteric modulation, primary screen; 0.63% of 310,000 active; MrgX1-HEK293, Fluo-4 calcium flux, FDSS; active compounds read high; B-score at 10 µM; Q96LB2;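 active = plate-corrected calcium response at least 3 library SD above typical, normal starting fluorescence, not activating the receptor alone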;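 also: compound read alongside a low EC10 to EC30 dose of BAM8-22 agonist; peak minus trough fluorescence over baseline measured at the second addition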
* marks the source's active call; other numbers are inactive results; i = inactive. Compounds with a hit are over-represented: about 3.5% of the library has one in this group of screens.

SMILES	RGS4 inh	MrgX1 antag	RGS4 pot	MrgX1 agonist	MrgX1 allo act
CC(=O)Nc1ccc(SCC(=O)OCC(=O)NC(=O)NCCC(C)C)cc1	i	-7.3*	i	i	i
O=C(c1cccs1)c1no[n+]([O-])c1C(=O)c1cccs1	i	i	-7*	99*	i
Cc1ncsc1CCC(=O)N1CCCC(Nc2ccc(C(C)C)cc2)C1 (stereo unspecified)	i	-6.6*	i	i	i
COC1=C(Nc2ccc(O)cc2)C(=O)c2ccccc2C1=O	i	i	i	i	i
Nc1ccc2c(c1)C(=O)c1ccccc1-2	i	i	i	i	i
CCOc1ccc(N2C(=O)C3CCCN3C2=O)cc1 (stereo unspecified)	i	i	i	i	i
CCC(NC(=S)NCc1ccc(F)cc1)c1ccccc1 (stereo unspecified)	i	-5.7*	i	i	i
COc1cccc(C(c2c(C)[nH]n(-c3ccccc3)c2=O)c2c(C)[nH]n(-c3ccccc3)c2=O)c1O	i	i	i	i	i
Nc1ccc(-c2nc(-c3ccccc3)nc3ccccc23)cc1	i	i	i	i	i
CCN(CC)c1ccc(/C=C2/C(=O)ON=C2C)cc1	i	i	i	57*	i
COc1ccc(Cl)cc1NC(=O)c1cc(C)no1	i	i	i	i	i
COCCNC(=S)N/N=C/c1ccc(OCc2ccc(C(=O)OC)cc2)c(OC)c1	i	-4.9*	i	i	i
COc1ccc(CNC(=O)CCN2C(=O)c3ccccc3C2=O)cc1OC	i	i	i	i	i
COCCn1c(C)cc(C(=O)COC(=O)CNC(=O)c2ccccc2)c1C	i	-5*	i	i	i
O=C(/C=C/c1ccccc1Cl)c1cccnc1	i	i	i	28*	i
Cn1c(=O)c(C(=O)NNC(=O)c2ccccc2Br)c(O)c2ccccc21	i	i	i	i	8.4*
CC(C)N1C(=O)CCC1C(=O)N1CCN(c2ccc(F)cc2)CC1 (stereo unspecified)	i	i	i	i	i
CS(=O)(=O)c1cccc(C(=O)Nc2ccc3c(c2)OCCCO3)c1	i	i	i	i	i
Oc1ccccc1N1CCN(c2ncnc3scc(-c4ccc(F)cc4)c23)CC1	i	i	i	i	i
Cc1cccc(C(=O)Nc2ccc(N3CCN(S(C)(=O)=O)CC3)cc2)c1	i	i	i	i	i
O=C(O)COCC(=O)N1CCc2c([nH]c3ccccc23)C1C(F)(F)F (stereo unspecified)	i	i	i	i	i
Cc1ccc(CNC(=O)c2cc(=O)c3ccc(C)cc3o2)cc1	i	i	i	i	i
Cc1sc2nc(-c3cccs3)oc(=O)c2c1C	i	i	i	i	i
CC(Sc1ncn[nH]1)C(=O)Nc1ccc(Cl)cn1 (stereo unspecified)	i	i	i	i	i
CCOC(=O)C1=C(C)N(c2ccc(C)cc2)C(=O)/C1=C\c1ccc(O)c(OC)c1	i	i	i	i	i
Cc1ccc(S(=O)(=O)NCC(=O)N/N=C/c2ccccc2O)cc1	i	-5.4*	i	i	i
O=C(NCC1CCCO1)/C(=C\c1cccc([N+](=O)[O-])c1)NC(=O)c1ccccc1 (stereo unspecified)	i	-5.7*	i	i	i
O=C(NC1CCCN(Cc2ccc(Cl)cc2)C1)c1ccnc(Cl)c1 (stereo unspecified)	i	i	i	i	i
COc1cc(/C=C(\C#N)c2nc(-c3cc4ccccc4oc3=O)cs2)ccc1O	i	-9.2*	i	i	i
O=C(O)c1cccc(N2C(=O)c3ccc(C(=O)c4cccc([N+](=O)[O-])c4)cc3C2=O)c1	i	i	i	i	i
